Experimental data taken from PubChem BioAssay AID588717 (Southern Research Specialized Biocontainment Screening …, 2011).
Records with an inconclusive call do not appear. Activity calls are given as the source filed them.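 How the source made its calls: active means viability below 80% at one or more tested concentrations; inconclusive means replicate runs disagree on the 80% viability cutoff; inactive means viability above 80% at every tested concentration.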

Test system: not listed separately
Assay: Vero E6 cell cytotoxicity, dose response, cytotoxicity control for P. falciparum PFM1AAP inhibitor project, M1 aminopeptidase campaign (AID 588717)
Conditions: Vero E6 viability, CellTiter-Glo luminescence, 72 h; at 50 µM (top of the series)
Method in brief: (§1)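 Material: Vero E6 cells | Quantity: 3000 cells/well | Medium: E-MEM plus 10% FBS | Times: 72 h treatment, 37 °C | Detection: ATP-based luminescence with CellTiter-Glo reagent | Measure: % viability vs vehicle, CC50 from curve fit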

Question: Which viability does the source give for `COc1cccc(-c2ccc(S(=O)(=O)N3CCC(C(=O)NCc4ccc5c(c4)OCO5)CC3)s2)c1` here?
Answer: Its viability is 83.4% (inactive).

Question: Which viability does the source give for `CC[C@H](C)[C@H](NS(=O)(=O)c1ccc(Br)s1)C(=O)NCc1ccc(F)cc1` here?
Answer: The viability was 97% (inactive).

Question: With `CC[C@H](C)[C@H](NC(=O)c1ccc([N+](=O)[O-])cc1)C(=O)NCc1ccc(C(F)(F)F)cc1` as the compound, how does the viability read?
Answer: Its viability is 92.2% (inactive).

Question: Which viability does the source give for `COc1ccc(-c2ccc(S(=O)(=O)N3CCC(C(=O)NCc4ccc5c(c4)OCO5)CC3)s2)cc1` here?
Answer: The viability was 84.2% (inactive).

Question: Which viability does the source give for `CC[C@H](C)[C@H](NC(=O)c1ccc([N+](=O)[O-])cc1)C(=O)NCc1ccccc1` here?
Answer: Its viability is 88.9% (inactive).

Question: Which viability does the source give for `CC[C@H](C)[C@H](NS(=O)(=O)c1ccc(Br)s1)C(=O)O` here?
Answer: The viability was 104% (inactive).

Question: Which viability does the source give for `CC[C@H](C)[C@H](NS(=O)(=O)c1cccs1)C(=O)NCc1ccc(F)cc1` here?
Answer: Its viability is 95.5% (inactive).

Test system: Vero E6 viability, CellTiter-Glo luminescence, 72 h
Assay: as above
Conditions: not given
Method in brief: as §1

Question: With `CC[C@H](C)[C@H](NS(=O)(=O)c1ccc(Br)s1)C(=O)NCc1ccc(C(F)(F)F)cc1` as the compound, how does the CC50 read?
Answer: Its CC50 is 28.7 µM.
